Source: PubChem
Only some compounds are listed: those with a hit (about 3.3% of all), similar ones and a draw of the others.
PRMT1 inh: inhibitors of human PRMT1; AID 652257; actives 1.3% (n = 370,000); Q99873; inhibition, % at 2.79 µM; recombinant PRMT1, activity-based probe fluorescence polarization;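 active = inhibition above about 21% made by adding two undisclosed values, limit read from the data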
mABHD4 FP: inhibitors of mouse ABHD4; actives 0.54% (n = 370,000); inhibition, % at 8.92 µM; Q8VD66; purified mABHD4, FP-Rh probe fluorescence polarization;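 active = inhibition exceeding the mean over every tested compound plus 3 SD, cut at about 30% in these data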;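 also: 0% = plate median of compound wells and 100% = S159A mutant with DMSO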
Target sequence (Q8VD66 whole entry, looked up): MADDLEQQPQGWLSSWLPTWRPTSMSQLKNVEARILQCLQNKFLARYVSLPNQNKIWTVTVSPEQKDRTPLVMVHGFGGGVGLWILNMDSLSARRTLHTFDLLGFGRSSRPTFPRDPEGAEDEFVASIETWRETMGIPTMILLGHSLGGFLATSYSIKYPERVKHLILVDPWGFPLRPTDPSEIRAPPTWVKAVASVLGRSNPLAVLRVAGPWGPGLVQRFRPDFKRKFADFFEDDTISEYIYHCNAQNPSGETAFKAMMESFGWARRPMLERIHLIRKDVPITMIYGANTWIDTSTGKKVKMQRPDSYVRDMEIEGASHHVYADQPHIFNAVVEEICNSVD
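Doses – 8.92 µM, single dose · Material – wild-type mouse ABHD4 protein · Replication – single well per compound (singlicate) · Measure – percent inhibition of probe binding, normalized to plate controls · Schedule – 45 min compound pre-incubation plus 60 min probe step, 25 °C · Detection – fluorescence polarization with parallel and perpendicular emission, 525/598 nm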
SIAE inh: blocks human sialic acid acetylesterase. Q9HAT2. SIAE FP-Rh probe binding, fluorescence polarization. inhibition, % at 9.66 µM. actives 0.69% (n = 370,000);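 active = inhibition above a cutoff: mean of compounds within the control limits plus 3 SD of those, cut at about 17% in these data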;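 also: 0% = plate median of compound wells and 100% = probe without SIAE protein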
TCR-CD3 inh: human TCR-CD3 binding inhibition. TAMRA-labeled TCR probe fluorescence, biochemical. inhibition, % at 9.4 µM. actives 0.37% (n = 360,000);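 also: recombinant mutant TCR 2C K166C tagged with TAMRA read by polarization; 0% = receptor in buffer alone and 100% = receptor with positive control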
rCAG binder: molecules binding r(CAG) RNA repeats | r(CAG) RNA repeat, TO-PRO-1 dye displacement fluorescence | actives 1.3% (n = 370,000) | inhibition, % at 3 µM | AID 651821;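 active = inhibition above the plate cutoff, the mean of all test compounds on that plate plus 3 SD, cut at about 35% in these data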;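 also: 0% = DMSO alone and 100% = 100 µM mitoxantrone as full dye displacement; higher means more dye released from RNA so lower well fluorescence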
BSA TAMRA ctr: BSA probe counter-screen for TCR-CD3 inhibitors; shares compounds with TCR-CD3 inh; TAMRA-labeled BSA probe fluorescence counterscreen; actives 10% (n = 1,200); AID 652035; inhibition, % at 9.4 µM; in the data active = inhibition above about 23%;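 also: 0% = buffer low control and 100% = reference high control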
TCR-CD3 conf: confirmation of human TCR-CD3 interaction inhibitors | inhibition, % at 9.4 µM | shares compounds with TCR-CD3 inh | actives 48% (n = 1,200) | TAMRA-labeled TCR probe fluorescence binding assay | AID 652036
rCAG binder conf: r(CAG) RNA repeat binding, confirmation; shares compounds with rCAG binder; TO-PRO-1 dye displacement fluorescence; inhibition, % at 3 µM; actives 70% (n = 4,300);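 active = inhibition above a per-plate cutoff, the mean inhibition of sample wells plus 3 SD, cut at about 35% in these data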;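 also: loss of TO-PRO-1 fluorescence as compound displaces dye from 1x1 AA loop RNA; 0% = DMSO only wells and 100% = 100 µM mitoxantrone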
DNA CAG counter: counter-screen for rCAG RNA binders: DNA CAG dye complex inhibitors | inhibition, % at 3 µM | AID 652068 | d(CAG) DNA oligo TO-PRO-1 dye displacement, fluorescence | shares compounds with rCAG binder | actives 94% (n = 4,300);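 active = inhibition above its plate's cutoff, the mean test-well inhibition plus 3 SD, cut at about 4.8% in these data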;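 also: 0% = DNA dye mix with DMSO and 100% = 100 µM mitoxantrone; hits displace the dye from DNA and so lower well fluorescence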
PRMT1 inh conf: confirmation of human PRMT1 inhibitors; shares compounds with PRMT1 inh; recombinant His-PRMT1, activity-based probe fluorescence polarization; inhibition, % at 2.79 µM; actives 42% (n = 3,300); AID 687036;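 active = mean inhibition across replicates above the hit cutoff derived for the earlier primary screen, cut at about 22% in these data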
mABHD4 conf: confirmation of mouse ABHD4 inhibitors; shares compounds with mABHD4 FP; purified mABHD4, FP-Rh probe fluorescence polarization; inhibition, % at 8.92 µM; actives 55% (n = 1,800);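 active = mean inhibition across replicates above the hit cutoff set in the primary screen, cut at about 30% in these data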;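 also: 0% = wild-type ABHD4 with DMSO and 100% = catalytically dead S159A mutant with DMSO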
SIAE confirm: confirmation of human SIAE inhibitors; shares compounds with SIAE inh; SIAE FP-Rh activity-based probe, fluorescence polarization; inhibition, % at 9.66 µM; actives 13% (n = 2,300);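 active = mean inhibition of the replicates above the hit cutoff set in the primary screen, cut at about 17% in these data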;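 also: 0% = SIAE with DMSO and probe and 100% = probe without SIAE; inhibitors lower polarization as more probe stays unbound to SIAE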
An asterisk follows results filed as active; i = inactive; x = not tested or not shown. Rule as the data show it, unless noted: active = inhibition above about 19%; inactive = the rest.

SMILES	PRMT1 inh	mABHD4 FP	SIAE inh	TCR-CD3 inh	rCAG binder	BSA TAMRA ctr	TCR-CD3 conf	PRMT1 inh conf	mABHD4 conf	SIAE confirm	others
COc1ccc(NC2CC(=O)N(c3ccc(C(=O)O)cc3)C2=O)cc1 (stereo unspecified)	-1.0	-1.1	0.4	0.9	2.6	x	x	x	x	x
O=c1c2cc3cc4c(cc3nc2ncn1CCc1ccccc1)OCO4	8.1	7.0	7.7	x	17.5	x	x	x	x	x
COC(=O)C1=C(C(C)=O)C(c2ccc(C)cc2)n2nnnc2N1 (stereo unspecified)	-0.2	6.5	10.0	9.2	-0.3	x	x	x	x	x
COc1cc2c(cc1OC)-c1cc3ccc(OC)c(OC)c3c[n+]1CC2	-1.9	1.5	5.5	6.2	5.8	x	x	x	x	x
CCCCOCCCNC(=O)C[C@H]1C(=O)N(CCCOC)C2=CCCCC[C@]21C(=O)OC	0.0	-2.6	5.2	x	-2.8	x	x	x	x	x
COc1ccc2c(n1)Sc1nc3ccccc3nc1N2	78.5*	31.7*	9.4	48.3*	4.7	-3.1	1.4	20.0	9.8	x
C/C(=N\NC(=S)NCCc1ccccc1)c1ccc(O)cc1O	2.5	14.4	17.2*	27.8*	17.5	-16.4	7.6	x	x	19.8*
O=C(NCCN1CCOCC1)c1ccccc1N1C(=O)[C@@H]2Cc3c([nH]c4ccccc34)C(c3ccccc3)N2C1=O (stereo partly specified)	8.7	2.8	0.5	-1.2	6.2	x	x	x	x	x
CC(=O)Oc1c(C)c(OC(C)=O)c2c(c1C(C)=O)OC1CC(=O)C(C(C)=O)=C(O)C21C (stereo unspecified)	6.0	7.0	1.4	-0.5	8.8	x	x	x	x	x
COc1ccccc1Cc1c(-c2ccc(C)cc2)nc2ccc(Br)cn12	-2.1	-0.9	-4.6	-6.0	12.6	x	x	x	x	x
O=C(N/N=C\c1c(O)ccc2ccccc12)c1ccc(Cn2cccn2)o1	2.2	28.1	23.8*	23.9*	10.7	-18.2	24.8*	x	x	1.5
N#CC1=C(N)Oc2ccc3ccc(O)cc3c2C1c1ccsc1 (stereo unspecified)	82.7*	132.3*	126.3*	69.8*	-51.7	72.4*	53.0*	16.4	88.0*	62.7*
C#CCCCN([C@@H](CC(C)C)C(=O)OC)S(=O)(=O)c1ccc(F)cc1Br	-7.3	-7.9	-0.5	x	-3.5	x	x	x	x	x
O=C(Cc1ccccc1)NNC(=S)NC(=O)c1cccnc1	0.3	0.8	17.3*	26.8*	1.6	-5.9	21.0*	x	x	2.2
CC(=O)c1c(C)[nH]c(C(=O)OCC(=O)NCc2ccc(Cl)cc2)c1C	168.2*	12.7	23.8*	22.8*	1.4	0.5	-0.2	-2.3	x	-6.9
FC(F)(F)C1=Nc2cccc3cccc(c23)N1	6.3	4.5	56.0*	31.3*	94.4*	-6.6	8.7	x	x	4.1	rCAG binder conf=47.4*;DNA CAG counter=37.7*
O=C1c2cccc3c(O)ccc(c23)C(=O)N1Cc1ccccc1	173.7*	75.4*	42.4*	59.0*	i	74.5*	57.1*	x	79.6*	49.2*
Cc1cc(N/N=C/c2ccc(O)c(C)c2O)nc(-c2ccccc2O)n1	1.1	-21.7	35.7*	2.9	62.1*	x	x	x	x	2.5	rCAG binder conf=53.4*;DNA CAG counter=24.1*
O=C1/C(=C/C=C/c2ccco2)SC(=S)N1NS(=O)(=O)c1ccccc1	53.0*	45.8*	7.1	22.1*	89.3*	-13.6	20.8*	x	13.9	x	rCAG binder conf=87.3*;DNA CAG counter=61.4*
O=C1C(N2CCOCC2)=Cc2cccc3cccc1c23	101.1*	86.2*	49.4*	86.8*	-23.7	70.4*	46.6*	77.3*	82.9*	27.4*
